Values joined by “and” are separate entries in the source; they are usually repeats but may differ in a detail not shown here. Equal entries are not always repeated.
Key:
[1] = test system: BALB/c Mice with Subcutaneous Flank DBT Tumors; assay: Whole body biodistribution in mice with subcutaneous DBT gliomas; type: in vivo, mouse; conditions: for biodistribution, tumor uptake: subcutaneous DBT tumor
Method in brief: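 Male BALB/c mice carried subcutaneous flank DBT tumors (5 × 10⁵ cells) and were used at day 14. Under 1% isoflurane–oxygen, each received ~56 μCi (2.07 MBq) of ⁷⁶Br-labelled or 45 μCi (1.67 MBq) of ¹²³I-labelled test compound by tail vein in 0.9% saline. Mice were killed at 5 min, 30 min, 1, 3 and 24 h (n = 4 per time). Tissues were weighed and γ-counted with decay correction, giving % ID/g.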

[2] = test system: mice with intracranial DBT gliomas; assay: Small animal PET/CT imaging in mice with intracranial DBT gliomas; type: in vivo, mouse; conditions: PET; for SUV tumor uptake: intracranial DBT tumor
Method in brief: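 Four male BALB/c mice carried intracranial DBT gliomas (1 × 10⁴ cells, right mid-cerebrum) and were imaged 14 days after implantation. Under 1% isoflurane–oxygen, each received ~55 μCi (~2.04 MBq) of ⁷⁶Br-labelled test compound by tail vein in 0.9% saline. Imaging was dynamic PET/CT for 0–60 min, then 15-min static scans at 3 and 24 h. Read-out was SUV. Tumors were confirmed afterwards by H&E on fixed brains.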

DBT glioma cells = assay: Competitive amino acid cell uptake assays; type: cell-based, mouse; conditions: 60 s, 37 °C
Method in brief: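 Mouse DBT glioma cells were seeded at 1 × 10⁵ cells/well and grown 48 h in 10% FBS DMEM under 5% CO₂. Cells were washed twice in 37 °C buffer, then exposed for 60 s at 37 °C, pH 7.40, to the radiotracer. Buffers were Na phosphate-buffered saline or choline-substituted Na-free buffer. Controls had 10 mM sucrose; BCH was 10 mM. Cells were washed with ice-cold buffer, lysed in 0.2% SDS/0.2 M NaOH, γ-counted, and normalized to added activity and BCA protein. Values are % of control, triplicate × two plates.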

[3] = 50–60 min (summed) after injection

## C[C@](N)(/C=C/[76Br])C(=O)O [[^76Br]5, (S)-amino-2-methyl-4-[^76Br]-bromo-3-(E)-butenoic acid]
[1]; 5 min after i.v. injection
  biodistribution, blood: 5.75 ± 0.44 % ID/g
  biodistribution, bone: 2.13 ± 0.43 % ID/g
  biodistribution, brain: 0.54 ± 0.04 % ID/g
  biodistribution, fat: 1.36 ± 0.38 % ID/g
  biodistribution, heart: 2.92 ± 0.29 % ID/g
  biodistribution, kidney: 47.50 ± 4.26 % ID/g
  biodistribution, liver (all): 4.57 ± 0.27 % ID/g
  biodistribution, lung: 6.20 ± 0.41 % ID/g
  biodistribution, muscle: 1.54 ± 0.18 % ID/g
  biodistribution, pancreas: 27.0 ± 7.2 % ID/g and 27.04 ± 7.15 % ID/g
  biodistribution, spleen: 8.20 ± 0.71 % ID/g
  biodistribution, tumor uptake: 2.5 ± 0.64 % ID/g and 2.52 ± 0.64 % ID/g
[1]; 30 min after i.v. injection
  biodistribution, blood: 1.66 ± 0.16 % ID/g
  biodistribution, bone: 1.95 ± 0.29 % ID/g
  biodistribution, brain: 0.42 ± 0.02 % ID/g
  biodistribution, fat: 0.85 ± 0.71 % ID/g
  biodistribution, heart: 2.21 ± 0.18 % ID/g
  biodistribution, kidney: 8.95 ± 0.91 % ID/g
  biodistribution, liver (all): 1.63 ± 0.33 % ID/g
  biodistribution, lung: 1.73 ± 0.16 % ID/g
  biodistribution, muscle: 1.75 ± 0.77 % ID/g
  biodistribution, pancreas: 24.35 ± 4.06 % ID/g
  biodistribution, spleen: 4.05 ± 0.55 % ID/g
  biodistribution, tumor uptake: 3.8 ± 0.95 % ID/g and 3.79 ± 0.95 % ID/g
[1]; 1 h after i.v. injection
  biodistribution, blood: 1.22 ± 0.19 % ID/g
  biodistribution, bone: 1.18 ± 0.64 % ID/g
  biodistribution, brain: 0.38 ± 0.04 % ID/g
  biodistribution, fat: 0.31 ± 0.20 % ID/g
  biodistribution, heart: 1.67 ± 0.27 % ID/g
  biodistribution, kidney: 5.49 ± 0.98 % ID/g
  biodistribution, liver (all): 1.03 ± 0.48 % ID/g
  biodistribution, lung: 1.15 ± 0.22 % ID/g
  biodistribution, muscle: 0.98 ± 0.12 % ID/g
  biodistribution, pancreas: 14.31 ± 8.12 % ID/g
  biodistribution, spleen: 2.30 ± 0.82 % ID/g
  biodistribution, tumor uptake: 3.7 ± 0.4 % ID/g and 3.72 ± 0.43 % ID/g
[1]; 3 h after i.v. injection
  biodistribution, blood: 0.87 ± 0.44 % ID/g
  biodistribution, bone: 0.46 ± 0.20 % ID/g
  biodistribution, brain: 0.31 ± 0.06 % ID/g
  biodistribution, fat: 0.17 ± 0.04 % ID/g
  biodistribution, heart: 0.67 ± 0.15 % ID/g
  biodistribution, kidney: 1.29 ± 0.43 % ID/g
  biodistribution, liver (all): 0.34 ± 0.09 % ID/g
  biodistribution, lung: 0.54 ± 0.07 % ID/g
  biodistribution, muscle: 0.4 ± 0.20 % ID/g
  biodistribution, pancreas: 2.48 ± 1.17 % ID/g
  biodistribution, spleen: 0.59 ± 0.21 % ID/g
  biodistribution, tumor uptake: 1.65 ± 0.40 % ID/g
[1]; 24 h after i.v. injection
  biodistribution, blood: 0.37 ± 0.04 % ID/g
  biodistribution, bone: 0.1 ± 0.04 % ID/g
  biodistribution, brain: 0.09 ± 0.01 % ID/g
  biodistribution, fat: 0.04 ± 0.01 % ID/g
  biodistribution, heart: 0.13 ± 0.02 % ID/g
  biodistribution, kidney: 0.23 ± 0.02 % ID/g
  biodistribution, liver (all): 0.1 ± 0.02 % ID/g
  biodistribution, lung: 0.27 ± 0.05 % ID/g
  biodistribution, muscle: 0.08 ± 0.01 % ID/g
  biodistribution, pancreas: 0.17 ± 0.02 % ID/g
  biodistribution, spleen: 0.18 ± 0.03 % ID/g
  biodistribution, tumor uptake: 0.25 ± 0.03 % ID/g
[1]; normal brain, through 3 h after injection
  brain uptake, fold higher than with [^123I]8: 2- to 3 fold
[1]; subcutaneous DBT tumors, around 30 min to an hour postinjection
  maximal tumor uptake: 3.7–3.8 % ID/g
[1]; thyroid, 5 min after i.v. injection
  biodistribution, thyroid: 3.60 ± 0.69 % ID/g
[1]; thyroid, 5 min after injection
  thyroid uptake: 3.6 ± 0.7 % ID/organ
[1]; thyroid, 30 min after i.v. injection
  biodistribution, thyroid: 1.63 ± 0.12 % ID/g
[1]; thyroid, 1 h after i.v. injection
  biodistribution, thyroid: 1.26 ± 0.18 % ID/g
[1]; thyroid, 3 h after i.v. injection
  biodistribution, thyroid: 0.53 ± 0.08 % ID/g
[1]; thyroid, 24 h after i.v. injection
  biodistribution, thyroid: 0.17 ± 0.06 % ID/g
[2]; [3]
  tumor/brain SUV ratio: 1.70 ± 0.26
  SUV tumor uptake: 0.63 ± 0.06
[2]; 3 h after injection
  tumor/brain SUV ratio: 2.67 ± 0.15
  SUV tumor uptake: 0.70 ± 0.13
[2]; 24 h after injection
  tumor/brain SUV ratio: 3.05 ± 0.30
DBT glioma cells; Na BCH condition (BCH 10 mM, system L inhibitor, sodium buffer)
  uptake relative to control: 43 ± 8.5%
DBT glioma cells; choline + BCH (sodium-free, Cho-BCH)
  uptake compared to sodium control: 25 ± 4.1%
DBT glioma cells; choline control (sodium-free, Cho-sucrose)
  uptake compared to the sodium control: 46 ± 10%
DBT glioma cells; in the presence of MeAIB (10 mM, system A inhibitor), sodium buffer
  uptake relative to the control: 56 ± 12%
